Measurements: ChEMBL document CHEMBL4316604, “Discovery of Isaindigotone Derivatives as Novel Bloom's Syndrome Protein (BLM) Helicase Inhibitors That Disrupt the BLM/DNA Interactions and Regulate the Homologous Recombination Repair” (J Med Chem, 2019)
Activity calls are given as the source filed them. No cut-off for these calls is given here.

Key:
[1] = target: T1, RecQ-like DNA helicase BLM (Homo sapiens, UniProt P54132); assay: Inhibition of His-tagged BLM (unknown origin) expressed in Escherichia coli BL21 (DE3) assessed as reduction in BLM helicase unwinding activity at 10 uM using 5'-biotin labeled forked-DNA as substrate after 1 hr by PAGE analysis
T1 sequence (P54132 whole entry): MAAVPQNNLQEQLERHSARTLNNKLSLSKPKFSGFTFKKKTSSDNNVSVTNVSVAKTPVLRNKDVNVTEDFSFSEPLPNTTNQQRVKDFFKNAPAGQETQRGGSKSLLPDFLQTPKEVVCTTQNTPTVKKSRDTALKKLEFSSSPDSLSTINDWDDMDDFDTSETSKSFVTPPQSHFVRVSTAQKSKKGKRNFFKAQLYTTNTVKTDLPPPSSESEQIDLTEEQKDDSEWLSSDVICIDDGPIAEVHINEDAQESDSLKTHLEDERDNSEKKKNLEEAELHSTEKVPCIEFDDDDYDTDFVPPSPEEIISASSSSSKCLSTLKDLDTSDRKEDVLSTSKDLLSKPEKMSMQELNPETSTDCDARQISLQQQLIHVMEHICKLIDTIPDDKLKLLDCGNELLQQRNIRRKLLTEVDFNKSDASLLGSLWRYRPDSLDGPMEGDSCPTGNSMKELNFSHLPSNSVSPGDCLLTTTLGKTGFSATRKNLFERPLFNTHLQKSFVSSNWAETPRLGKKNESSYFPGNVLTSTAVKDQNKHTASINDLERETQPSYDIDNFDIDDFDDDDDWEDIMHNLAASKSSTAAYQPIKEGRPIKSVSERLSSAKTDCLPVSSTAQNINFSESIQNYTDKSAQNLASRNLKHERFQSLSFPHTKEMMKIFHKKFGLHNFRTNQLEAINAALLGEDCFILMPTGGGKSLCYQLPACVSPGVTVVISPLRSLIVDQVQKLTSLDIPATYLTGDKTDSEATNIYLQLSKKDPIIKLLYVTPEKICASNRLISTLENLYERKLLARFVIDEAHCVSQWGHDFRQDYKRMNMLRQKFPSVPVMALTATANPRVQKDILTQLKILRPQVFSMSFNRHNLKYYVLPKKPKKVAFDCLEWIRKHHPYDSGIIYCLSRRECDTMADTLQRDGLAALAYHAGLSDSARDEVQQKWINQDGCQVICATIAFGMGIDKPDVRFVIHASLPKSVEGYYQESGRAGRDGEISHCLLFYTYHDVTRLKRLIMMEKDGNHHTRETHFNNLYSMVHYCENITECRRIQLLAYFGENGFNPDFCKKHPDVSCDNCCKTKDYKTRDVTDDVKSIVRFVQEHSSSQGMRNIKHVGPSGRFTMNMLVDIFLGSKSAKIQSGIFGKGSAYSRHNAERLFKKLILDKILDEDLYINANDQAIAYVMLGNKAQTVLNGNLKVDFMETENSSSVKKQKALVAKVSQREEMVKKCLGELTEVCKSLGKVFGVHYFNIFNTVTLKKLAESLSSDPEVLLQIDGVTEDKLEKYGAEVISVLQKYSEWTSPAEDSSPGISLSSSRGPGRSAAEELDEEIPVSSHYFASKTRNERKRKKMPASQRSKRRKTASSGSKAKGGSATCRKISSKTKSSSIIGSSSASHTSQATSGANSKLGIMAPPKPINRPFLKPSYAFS
Method in brief: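 BLM642-1296 (His-tagged, E. coli BL21(DE3)) preincubated with ligand (1.0, 10, 50 μM; ≤1% DMSO) for 1 h at 4 °C. Reaction: 8 nM annealed 5′-biotin duplex forked DNA, 32 nM BLM, 2 mM ATP, 0.1% BSA, 1 h.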

[2] = target: RecQ-like DNA helicase BLM (Homo sapiens, UniProt P54132, E1143A); assay: Binding affinity to His-tagged BLM E1143A mutant (unknown origin) expressed in Escherichia coli BL21 (DE3) by ITC assay
Chain of RecQ-like DNA helicase BLM (Homo sapiens, UniProt P54132, E1143A) (P54132 whole entry E1143A): as the sequence (P54132 whole entry) above, with E1143A counted along it
Method in brief: (§1)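 ITC at 25 °C in 2 mM MgCl2, 10 mM KH2PO4, pH 7.5: ligand (0.6 mM, syringe) titrated in 10 μL injections, 300 s apart, into BLM642-1296 wild-type or point mutant, or DNA (0.04 mM, cell). His-tagged BLM from E. coli BL21(DE3), induced with […] at 16 °C for 24 h. Heats integrated, fitted to 1:1 model for KD.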

[3] = target: RecQ-like DNA helicase BLM (Homo sapiens, UniProt P54132, I1168A); assay: Binding affinity to His-tagged BLM I1168A mutant (unknown origin) expressed in Escherichia coli BL21 (DE3) by ITC assay; method in brief: as §1
Chain of RecQ-like DNA helicase BLM (Homo sapiens, UniProt P54132, I1168A) (P54132 whole entry I1168A): as the sequence (P54132 whole entry) above, with I1168A counted along it

[4] = target: RecQ-like DNA helicase BLM (Homo sapiens, UniProt P54132, M1111A); assay: Binding affinity to His-tagged BLM M1111A mutant (unknown origin) expressed in Escherichia coli BL21 (DE3) by ITC assay; method in brief: as §1
Chain of RecQ-like DNA helicase BLM (Homo sapiens, UniProt P54132, M1111A) (P54132 whole entry M1111A): as the sequence (P54132 whole entry) above, with M1111A counted along it

[5] = system: HCT-116; assay: Induction of apoptosis in human HCT116 cells assessed as up-regulation of ATM phosphorylation up to 2 uM after 24 hrs by Western blot analysis
[6] = target: T1, RecQ-like DNA helicase BLM; assay: Binding affinity to His-tagged BLM (642 to 1296 residues) (unknown origin) expressed in Escherichia coli BL21 (DE3) by ITC assay; method in brief: as §1
[7] = system: RecQ-like DNA helicase BLM (Homo sapiens), P54132 [I1168A]; assay: Inhibition of His-tagged BLM I1168A mutant (unknown origin) binding to DNA assessed as effect on unbound DNA
Chain of RecQ-like DNA helicase BLM (Homo sapiens), P54132 [I1168A] (P54132 whole entry I1168A): as the sequence (P54132 whole entry) above, with I1168A counted along it
Method in brief: (§2)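 Biotinylated forked DNA (50 nM) immobilised on streptavidin plates overnight at 4 °C. BLM or mutant (100 nM final) premixed with serially halved ligand in 3% BSA blocking buffer, ≤1% DMSO, 1 h on ice. Applied to the blocked plate for 1 h at 37 °C. Bound BLM detected with anti-BLM and HRP secondary, TMB, A450; Hill fit.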

[8] = target: T1, RecQ-like DNA helicase BLM; assay: Inhibition of ATP hydrolysis activity of His-tagged BLM (unknown origin) expressed in Escherichia coli BL21 (DE3) at 1 to 10 uM
[9] = system: RecQ-like DNA helicase BLM (Homo sapiens), P54132 [H996A]; assay: Inhibition of His-tagged BLM H996A mutant (unknown origin) binding to DNA assessed as effect on unbound DNA; method in brief: as §2
Chain of RecQ-like DNA helicase BLM (Homo sapiens), P54132 [H996A] (P54132 whole entry H996A): as the sequence (P54132 whole entry) above, with H996A counted along it

[10] = system: RecQ-like DNA helicase BLM (Homo sapiens), P54132 [E1143A]; assay: Inhibition of His-tagged BLM E1143A mutant (unknown origin) binding to DNA assessed as effect on unbound DNA; method in brief: as §2
Chain of RecQ-like DNA helicase BLM (Homo sapiens), P54132 [E1143A] (P54132 whole entry E1143A): as the sequence (P54132 whole entry) above, with E1143A counted along it

[11] = system: HCT-116; assay: Antiproliferative activity against human HCT116 cells after 24 hrs by MTT assay; type: functional, cell-based; conditions: in the assay text read “48 hrs” for “24 hrs”
Method in brief: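 HCT116 cells (5×10^3/well) grown 24 h, then exposed to 0–50 μM test agent; for knockdown, cells pre-treated with 50 nM BLM siRNA for 24 h first.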

[12] = target: T2, DNA repair protein RAD51 homolog 1 (Homo sapiens) (UniProt Q06609); assay: Induction of RAD51 (unknown origin) binding to ssDNA up to 1 uM […] by ELISA based DNA exchange activity assay
T2 sequence (whole entry): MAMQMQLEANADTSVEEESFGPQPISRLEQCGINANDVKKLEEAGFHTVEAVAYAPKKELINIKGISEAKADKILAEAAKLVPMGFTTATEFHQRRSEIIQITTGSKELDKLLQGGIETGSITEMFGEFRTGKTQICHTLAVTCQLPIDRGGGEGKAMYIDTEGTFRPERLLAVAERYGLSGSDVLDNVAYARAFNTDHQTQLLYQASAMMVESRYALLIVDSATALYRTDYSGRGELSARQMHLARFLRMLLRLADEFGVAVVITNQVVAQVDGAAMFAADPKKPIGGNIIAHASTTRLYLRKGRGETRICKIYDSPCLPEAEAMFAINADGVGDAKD
Method in brief: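 Biotinylated duplex forked DNA (50 nM final) immobilised on streptavidin plates. BLM (10–1000 nM) preincubated 1 h at 37 °C with ligand series, then added with 250 nM RAD51 for 1 h at 37 °C, ELISA format. Bound RAD51 read at 450 nm as RAD51–ssDNA filament level.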

[13] = system: HCT-116; assay: Induction of apoptosis in human HCT116 cells assessed as apoptotic cells after 48 hrs by Hoechst/propidium iodide-staining based flow cytometry; type: functional, cell-based
[14] = target: T1, RecQ-like DNA helicase BLM; assay: Inhibition of BLM (unknown origin) assessed as increase in RAD51-ssDNA filaments up to 5 uM after 24 hrs by ELISA based DNA exchange activity assay
[15] = system: HCT-116; assay: Chemosensitization activity in human HCT116 cells assessed as cisplatin-induced antiproliferative activity at 1.25 uM in presence of cisplatin and BLM siRNA after 24 hrs by MTT assay (reference value: 15.4%); type: functional, cell-based
[16] = target: RecQ-like DNA helicase BLM (Homo sapiens, UniProt P54132, Y995A); assay: Binding affinity to His-tagged BLM Y995A mutant (unknown origin) expressed in Escherichia coli BL21 (DE3) by ITC assay; method in brief: as §1
Chain of RecQ-like DNA helicase BLM (Homo sapiens, UniProt P54132, Y995A) (P54132 whole entry Y995A): as the sequence (P54132 whole entry) above, with Y995A counted along it

[17] = system: HCT-116; assay: Chemosensitization activity in human HCT116 cells assessed as RI-I-induced antiproliferative activity at 1.25 uM in presence of RI-I after 24 hrs by MTT assay; type: functional, cell-based
[18] = system: HCT-116; assay: Induction of apoptosis in human HCT116 cells assessed as increase in cleaved PARP expression at 2 uM after 48 hrs by Western blot analysis; type: functional, cell-based
Method in brief: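 HCT116 cells treated with ligand (DNA-damage proteins 24 h, apoptosis proteins 48 h), lysed in RIPA at 4 °C. 40 μg protein per lane resolved by SDS-PAGE, blotted to PVDF, probed with damage and apoptosis antibody panels; β-actin loading control; chemiluminescent detection.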

[19] = target: T1, RecQ-like DNA helicase BLM; assay: Inhibition of BLM in human HCT116 cells assessed as induction of RAD51 foci accumulation on gamma-H2AX foci at 1 to 2 after 24 hrs by immunofluorescence assay; type: cell-based
Method in brief: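 HCT116 cells treated 24 h, fixed in 4% paraformaldehyde, permeabilised with 0.5% Triton X-100, blocked in 5% goat serum. Stained with γ-H2AX and RAD51 antibodies overnight at 4 °C, Alexa 488/647 secondaries and DAPI. Imaged by confocal microscopy for foci co-localisation.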

inhibition [1]: Active | Kd [2]: 6 µM | Kd [3]: 6.5 µM | Kd [4]: 4.9 µM | Kd [6]: 1.8 µM | inhibition [7]: inactive | inhibition [8]: inactive | inhibition [9]: inactive | inhibition [10]: inactive | Activity [12]: inactive | inhibition [14]: Dose-dependent effect | Kd [16]: 5 µM | inhibition [19]: Active
SMILES: CCN(CC)CCCNc1cc2nc3n(c(=O)c2cc1F)CC/C3=C\c1ccc(C(C)C)cc1
Activity [5]: Active | Activity [11]: Dose-dependent effect | Activity [13]: Dose-dependent effect | Activity [15]: Active | Activity [17]: Active | Activity [18]: Active
